Measured values reported in ChEMBL document CHEMBL1156196, “'Click chemistry' synthesis of a library of 1,2,3-triazole-substituted galactose derivatives and their evaluation against Trypanosoma cruzi and its cell surface trans-sialidase” (Bioorg Med Chem, 2010).
The source made the active and inactive calls. The rule behind the calls is not given here.

How the values were obtained:
Trypanosoma cruzi [1] = experiment: Inhibition of Trypanosoma cruzi recombinant trans-sialidase at 1 mM after 10 mins by MUNANA continuous fluorimetric assay
Summary of the method: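 Recombinant His-tagged 70 kDa TcTS, truncated to drop the C-terminal repeats and keep the catalytic N-terminal domain. Enzyme and inhibitor were preincubated 10 min at 26 °C in phosphate buffer pH 7.4. MuNANA (assay concentration 0.1 mM) was then added, and released methylumbelliferone fluorescence was read after 10 min (ex 360, em 460 nm). Run in duplicate.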

[2] = Cytotoxicity against mouse splenocytes after 24 hrs using propidium iodide staining by FACS analysis; assay type: cell-based; details: splenocyte
Summary of the method: (§1)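 Spleen cells from C57BL/6 mice were mechanically dissociated and given red-cell lysis for 4 min in Tris-HCl pH 7.5/NH₄Cl. They were plated at 5 × 10⁵ cells/well with test compounds (maximum 0.25 mM for less soluble ones) for 24 h at 37 °C, 5% CO₂. 0.5% Tween 20 was the death control. Cells were stained with 10 µg/mL propidium iodide.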

Trypanosoma cruzi [3] = experiment: Antitrypanosomal activity against Trypanosoma cruzi Y at < 100 uM after 24 hrs; assay type: functional, organism-based
Summary of the method: (§2)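 Y-strain trypomastigotes from LLC-MK₂ cultures, 6.5 × 10⁶ parasites/ml in RPMI with 10% FBS. Exposure included 750, 500, 250 and 100 µM at 37 °C, 5% CO₂. Poorly water-soluble compounds needed 0.6% DMSO and were capped at 0.75 mM. Benznidazole was the reference drug. Viability was measured by counting motile forms after 24 h.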

Trypanosoma cruzi [4] = experiment: Inhibition of Trypanosoma cruzi recombinant trans-sialidase at 0.5 mM after 10 mins by MUNANA continuous fluorimetric assay
Summary of the method: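 Same His-tagged truncated recombinant TcTS (catalytic N-terminal domain) in phosphate buffer pH 7.4. Samples were dissolved in water with 0.6% DMSO and tested at 0.5 mM. Preincubation was 10 min at 26 °C, then 0.1 mM MuNANA was added. Mu fluorescence was read at 10 min (ex 360, em 460 nm), in duplicate.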

[5] = Cytotoxicity against mouse splenocytes at 50 to 100 uM after 24 hrs using propidium iodide staining by FACS analysis; assay type: cell-based; details: splenocyte; summary of the method: as §1
Trypanosoma cruzi [6] = experiment: Antitrypanosomal activity against Trypanosoma cruzi Y at > 100 uM after 24 hrs; assay type: functional; summary of the method: as §2
[7] = in the assay text read “in the low 100s of uM range” for “at < 100 uM”

| SMILES | inhibition (Trypanosoma cruzi [1]) | Activity [2] | further results |
| --- | --- | --- | --- |
| OC[C@H]1O[C@@H](n2cc(-c3ccccc3Br)nn2)[C@H](O)[C@@H](O)[C@H]1O | 33% |  |  |
| CC(=O)N[C@H]1[C@H]([C@H](O)[C@H](O)CO)OC(C(=O)O)=C[C@@H]1O | 33% |  |  |
| Cc1ncc(COP(=O)(O)O)c(C=O)c1O | 65% |  |  |
| CCC(O)c1cn([C@@H]2O[C@H](CO)[C@H](O)[C@H](O)[C@H]2O)nn1 (single isomer, unassigned) | 13% |  |  |
| O=C(O)CCCc1cn([C@@H]2O[C@H](CO)[C@H](O)[C@H](O)[C@H]2O)nn1 | 10% |  |  |
| CN(Cc1ccccc1)Cc1cn([C@@H]2O[C@H](CO)[C@H](O)[C@H](O)[C@H]2O)nn1 | 22% |  |  |
| OC[C@H]1O[C@@H](n2cc(-c3cccnc3)nn2)[C@H](O)[C@@H](O)[C@H]1O |  | Toxic | inhibition (Trypanosoma cruzi [4]): 15%; Activity [5]: 50% |
| Nc1ccc(-c2cn([C@@H]3O[C@H](CO)[C@H](O)[C@H](O)[C@H]3O)nn2)cc1 | 19% | Non-toxic | Activity (Trypanosoma cruzi [3]; [7]): Active |
| OC[C@H]1O[C@@H](n2cc(CCc3ccccc3)nn2)[C@H](O)[C@@H](O)[C@H]1O | 16% | Toxic |  |
| CO[C@@H]1O[C@H](Cn2cc(-c3ccc(C(F)(F)F)cc3)nn2)[C@H](O)[C@H](O)[C@H]1O |  | Toxic | inhibition (Trypanosoma cruzi [4]): 10%; Activity [5]: 50%; Activity (Trypanosoma cruzi [3]; [7]): Active |
| OCCCCc1cn([C@@H]2O[C@H](CO)[C@H](O)[C@H](O)[C@H]2O)nn1 | 26% |  |  |
| OC[C@H]1O[C@@H](n2cc(-c3ccc(Br)cc3)nn2)[C@H](O)[C@@H](O)[C@H]1O |  | Active | inhibition (Trypanosoma cruzi [4]): inactive; Activity [5]: 50% |
| CO[C@@H]1O[C@H](Cn2cc(COCC3CO3)nn2)[C@H](O)[C@H](O)[C@H]1O (mixture of isomers) | 25% |  |  |
| OCc1cn([C@@H]2O[C@H](CO)[C@H](O)[C@H](O)[C@H]2O)nn1 | 11% |  |  |
| CO[C@@H]1O[C@H](Cn2cc(CCCCO)nn2)[C@H](O)[C@H](O)[C@H]1O | 27% |  |  |
| Nc1ccccc1-c1cn([C@@H]2O[C@H](CO)[C@H](O)[C@H](O)[C@H]2O)nn1 | 30% | Non-toxic |  |
| OCCCc1cn([C@@H]2O[C@H](CO)[C@H](O)[C@H](O)[C@H]2O)nn1 | 27% |  |  |
| CO[C@@H]1O[C@H](Cn2cc(CCCC(=O)O)nn2)[C@H](O)[C@H](O)[C@H]1O | inactive |  |  |
| OC[C@H]1O[C@@H](n2cc(-c3ccccn3)nn2)[C@H](O)[C@@H](O)[C@H]1O | 13% | Non-toxic |  |
| CO[C@@H]1O[C@H](Cn2cc(CN3C(=O)c4ccccc4C3=O)nn2)[C@H](O)[C@H](O)[C@H]1O |  |  | inhibition (Trypanosoma cruzi [4]): 11% |
| OC[C@H]1O[C@@H](n2cc(Cc3ccccc3)nn2)[C@H](O)[C@@H](O)[C@H]1O | 37% | Active | Activity (Trypanosoma cruzi [6]): 50%; Activity [5]: 50% |
| OC[C@H]1O[C@@H](n2cc(-c3ccccc3)nn2)[C@H](O)[C@@H](O)[C@H]1O | 15% |  |  |
| CO[C@@H]1O[C@H](Cn2cc(-c3ccc(Br)cc3)nn2)[C@H](O)[C@H](O)[C@H]1O |  | Toxic | inhibition (Trypanosoma cruzi [4]): 3% |
| OC[C@H]1O[C@@H](n2cc(-c3cccc(C(F)(F)F)c3)nn2)[C@H](O)[C@@H](O)[C@H]1O | 31% |  |  |
| OC[C@H]1O[C@@H](n2cc(-c3ccc(C(F)(F)F)cc3)nn2)[C@H](O)[C@@H](O)[C@H]1O |  | Toxic | inhibition (Trypanosoma cruzi [4]): 9% |
| CC(O)Cc1cn([C@@H]2O[C@H](CO)[C@H](O)[C@H](O)[C@H]2O)nn1 (single isomer, unassigned) | 14% |  |  |
| OC[C@H]1O[C@@H](n2cc(COCC3CO3)nn2)[C@H](O)[C@@H](O)[C@H]1O (mixture of isomers) | 27% | Non-toxic |  |
| O=C1c2ccccc2C(=O)N1Cc1cn([C@@H]2O[C@H](CO)[C@H](O)[C@H](O)[C@H]2O)nn1 | 25% |  |  |
| OC[C@H]1O[C@@H](n2cc(-c3ccccc3C(F)(F)F)nn2)[C@H](O)[C@@H](O)[C@H]1O | 14% |  |  |
| COC(=O)c1cn([C@@H]2O[C@H](CO)[C@H](O)[C@H](O)[C@H]2O)nn1 | 28% |  |  |

Continued, in another order:

| inhibition (Trypanosoma cruzi [1]) | SMILES | Activity [2] | further results |
| --- | --- | --- | --- |
| 17% | CO[C@@H]1O[C@H](Cn2cc(CN(C)Cc3ccccc3)nn2)[C@H](O)[C@H](O)[C@H]1O | Non-toxic | Activity (Trypanosoma cruzi [3]): Active |
| 20% | CO[C@@H]1O[C@H](Cn2cc(-c3cccnc3)nn2)[C@H](O)[C@H](O)[C@H]1O |  |  |
| 10% | CO[C@@H]1O[C@H](Cn2cc(CC(C)O)nn2)[C@H](O)[C@H](O)[C@H]1O (mixture of isomers) |  |  |
| 29% | CO[C@@H]1O[C@H](Cn2cc(-c3ccccc3Br)nn2)[C@H](O)[C@H](O)[C@H]1O |  |  |
| 24% | CO[C@@H]1O[C@H](Cn2cc(CCCO)nn2)[C@H](O)[C@H](O)[C@H]1O | Non-toxic |  |
| 11% | CO[C@@H]1O[C@H](Cn2cc(-c3ccccc3C(F)(F)F)nn2)[C@H](O)[C@H](O)[C@H]1O |  |  |
| 3% | CO[C@@H]1O[C@H](Cn2cc(-c3cccc(C(F)(F)F)c3)nn2)[C@H](O)[C@H](O)[C@H]1O |  |  |
| 29% | CCC(O)c1cn(C[C@H]2O[C@@H](OC)[C@H](O)[C@@H](O)[C@H]2O)nn1 (mixture of isomers) | Non-toxic |  |
| 14% | CO[C@@H]1O[C@H](Cn2cc(-c3ccccn3)nn2)[C@H](O)[C@H](O)[C@H]1O |  |  |
| 14% | CO[C@@H]1O[C@H](Cn2cc(CCc3ccccc3)nn2)[C@H](O)[C@H](O)[C@H]1O |  |  |
| 29% | CO[C@@H]1O[C@H](Cn2cc(Cc3ccccc3)nn2)[C@H](O)[C@H](O)[C@H]1O |  |  |
| 28% | CO[C@@H]1O[C@H](Cn2cc(CO)nn2)[C@H](O)[C@H](O)[C@H]1O |  |  |
| 30% | COC(=O)c1cn(C[C@H]2O[C@@H](OC)[C@H](O)[C@@H](O)[C@H]2O)nn1 |  |  |
| 34% | CO[C@@H]1O[C@H](Cn2cc(-c3ccc(N)cc3)nn2)[C@H](O)[C@H](O)[C@H]1O |  |  |
| 24% | CO[C@@H]1O[C@H](Cn2cc(-c3ccccc3N)nn2)[C@H](O)[C@H](O)[C@H]1O |  |  |
| 14% | CO[C@@H]1O[C@H](Cn2cc(-c3ccccc3)nn2)[C@H](O)[C@H](O)[C@H]1O |  |  |
